Our source for the IC50 and inhibition values is ChEMBL document CHEMBL4340558, “Synthesis, biological evaluation, and molecular docking study of sulfonate derivatives as nucleotide pyrophosphatase/phosphodiesterase (NPP) inhibitors” (Bioorg Med Chem, 2019).

Test [1] deals with T1, Ectonucleotide pyrophosphatase/phosphodiesterase family member 1 (Homo sapiens, UniProt P22413).
T1 sequence (P22413 whole entry): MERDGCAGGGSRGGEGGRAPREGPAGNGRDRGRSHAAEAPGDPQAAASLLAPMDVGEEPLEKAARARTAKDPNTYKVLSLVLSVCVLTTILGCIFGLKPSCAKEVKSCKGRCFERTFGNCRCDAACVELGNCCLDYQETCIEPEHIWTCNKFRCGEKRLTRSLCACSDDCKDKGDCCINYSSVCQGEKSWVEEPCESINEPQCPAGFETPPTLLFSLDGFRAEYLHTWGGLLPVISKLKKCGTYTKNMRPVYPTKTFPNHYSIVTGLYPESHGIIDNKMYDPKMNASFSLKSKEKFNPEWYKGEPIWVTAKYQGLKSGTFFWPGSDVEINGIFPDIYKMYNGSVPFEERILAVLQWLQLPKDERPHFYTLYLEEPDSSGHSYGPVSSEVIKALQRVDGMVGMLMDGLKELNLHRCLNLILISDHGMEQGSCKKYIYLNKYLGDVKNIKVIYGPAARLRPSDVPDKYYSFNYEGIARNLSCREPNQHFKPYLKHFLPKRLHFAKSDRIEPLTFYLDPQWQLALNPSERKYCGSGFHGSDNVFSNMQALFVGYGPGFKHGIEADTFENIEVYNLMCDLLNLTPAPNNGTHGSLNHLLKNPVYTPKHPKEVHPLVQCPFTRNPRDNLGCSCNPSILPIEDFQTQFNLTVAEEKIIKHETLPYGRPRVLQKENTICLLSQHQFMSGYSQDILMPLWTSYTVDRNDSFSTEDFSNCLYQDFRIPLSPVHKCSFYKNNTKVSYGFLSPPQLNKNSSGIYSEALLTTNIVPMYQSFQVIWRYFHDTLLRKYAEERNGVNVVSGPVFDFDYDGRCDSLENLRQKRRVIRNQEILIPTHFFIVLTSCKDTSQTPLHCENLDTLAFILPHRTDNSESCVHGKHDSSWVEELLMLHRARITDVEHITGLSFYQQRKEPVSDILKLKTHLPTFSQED
The test can be described thus: Inhibition of human NPP1 expressed in African green monkey COS7 cell membranes pre-incubated for 10 mins before pNP-TMP substrate addition and further incubated for 15 mins by colorimetric method.

In test [2] the target is T2, Ectonucleotide pyrophosphatase/phosphodiesterase family member 3 (Homo sapiens, UniProt O14638).
T2 sequence (O14638 whole entry): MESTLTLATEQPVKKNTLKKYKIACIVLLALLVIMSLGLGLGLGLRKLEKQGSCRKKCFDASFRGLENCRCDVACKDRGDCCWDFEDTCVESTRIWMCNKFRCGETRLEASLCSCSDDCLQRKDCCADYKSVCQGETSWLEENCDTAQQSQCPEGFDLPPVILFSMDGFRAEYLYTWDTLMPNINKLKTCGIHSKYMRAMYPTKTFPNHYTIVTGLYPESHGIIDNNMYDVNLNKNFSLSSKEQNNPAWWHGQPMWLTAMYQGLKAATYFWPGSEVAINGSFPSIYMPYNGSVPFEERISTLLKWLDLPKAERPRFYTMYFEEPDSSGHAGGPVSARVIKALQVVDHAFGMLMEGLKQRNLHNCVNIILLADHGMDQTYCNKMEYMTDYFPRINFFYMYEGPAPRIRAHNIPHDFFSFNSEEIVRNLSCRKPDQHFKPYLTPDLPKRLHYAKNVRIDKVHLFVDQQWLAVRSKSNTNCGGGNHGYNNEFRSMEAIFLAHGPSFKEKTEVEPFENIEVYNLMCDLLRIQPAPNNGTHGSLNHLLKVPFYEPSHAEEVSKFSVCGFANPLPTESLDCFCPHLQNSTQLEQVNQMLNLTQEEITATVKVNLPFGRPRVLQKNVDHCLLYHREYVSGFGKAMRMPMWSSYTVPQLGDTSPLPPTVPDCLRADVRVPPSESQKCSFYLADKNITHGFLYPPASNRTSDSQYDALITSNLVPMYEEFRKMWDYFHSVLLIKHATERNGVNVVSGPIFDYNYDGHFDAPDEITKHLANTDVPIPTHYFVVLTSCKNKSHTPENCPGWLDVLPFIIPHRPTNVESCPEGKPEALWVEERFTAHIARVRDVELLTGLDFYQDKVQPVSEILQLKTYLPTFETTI
The test can be described thus: Inhibition of human NPP3 expressed in African green monkey COS7 cell membranes pre-incubated for 10 mins before pNP-TMP substrate addition and further incubated for 15 mins by colorimetric method.

For test [3], the target named is T3, Autotaxin (Homo sapiens, UniProt Q13822). The test can be described thus: Inhibition of human NPP2 expressed in African green monkey COS7 cell membranes pre-incubated for 5 mins before pNP-TMP substrate addition and further incubated for 35 mins by colorimetric method relative to untreated control. Also noted: concentration or dose not given beside the values. In short, it runs like this: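 Single-point screen at 100 µM test compound, added from a 1 mM stock in 10% DMSO. Buffer was 50 mM Tris-HCl, 5 mM MgCl2, 0.1 mM ZnCl2, pH 9.5, at 37 °C. pNP-TMP substrate was 400 µM for NPP1, 500 µM for NPP2, 600 µM for NPP3. Absorbance at 405 nm was read before and after substrate addition. Percent inhibition was determined in triplicate.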

Test [4] concerns the target T3, Autotaxin. The test can be described thus: Inhibition of human NPP2 expressed in African green monkey COS7 cell membranes pre-incubated for 5 mins before pNP-TMP substrate addition and further incubated for 35 mins by colorimetric method. Summed up:
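Colorimetric assay in 50 mM Tris-HCl, 5 mM MgCl2, 0.1 mM ZnCl2, pH 9.5, at 37 °C. Enzyme amounts: NPP1 35 ng, NPP2 338 ng, NPP3 37 ng. Pre-read at 405 nm was taken, then pNP-TMP was added: 400 µM for NPP1, 500 µM for NPP2, 600 µM for NPP3. A second 405 nm read followed. Runs were in triplicate. IC50 came from serial dilutions by non-linear curve fitting.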

The structures appear in SMILES notation.

Turning to `CC(C)c1cc(C(C)C)c(S(=O)(=O)Oc2ccc(NC(=O)c3ccc(Cl)cc3)cc2)c(C(C)C)c1`, the half-inhibitory concentration (IC50) (in general, the concentration needed to halve the response being measured) worked out at 0.975 µM in test [1] and 1.2 µM in test [2]. Besides, the inhibition – broadly, the drop in the measured response relative to a control, in per cent – against Autotaxin [3] is 24%.

As for `CC(C)(C)c1ccc(S(=O)(=O)Oc2ccc(NC(=O)C3CCCCC3)cc2)cc1`, the IC50 amounted to 2.55 µM in test [1] and 0.807 µM in test [2]. This compound came in with an inhibition against Autotaxin [3] of 39%.

Regarding `O=C(Nc1ccc(OS(=O)(=O)c2ccccc2)cc1)C1CCCCC1`, the values for the IC50 (in test [1]; in test [2]; on Autotaxin [4]) were 11.8 µM, 1.08 µM and 23.8 µM, respectively.

Turning to `CS(=O)(=O)Oc1ccc(NC(=O)C2CCCCC2)cc1`, the half-inhibitory concentration (IC50) in test [1] was 1.92 µM; in test [2] it was 1.35 µM. In addition, the inhibition against Autotaxin [3] amounted to 33%.

With `CC(C)(C)c1ccc(S(=O)(=O)Oc2ccc(NC(=O)c3ccc(Cl)cc3)cc2)cc1`, the IC50 in test [1] turned out to be 1.8 µM; in test [2], 1.53 µM. Moreover, the inhibition against Autotaxin [3] worked out at 31%.

On to `CCCS(=O)(=O)Oc1ccc(NC(=O)C2CCCCC2)cc1`, for which the figures for the half-maximal inhibitory concentration (IC50) (in test [1]; in test [2]; on Autotaxin [4]) were 3.46 µM, 2.41 µM and 26.2 µM, respectively.

As for `CC(C)(C)c1ccc(S(=O)(=O)Oc2ccc(NC(=O)C3CCCC3)cc2)cc1`, the half-inhibitory concentration (IC50) in test [1] came to 1.65 µM; in test [2] it was 2.68 µM. Also, the inhibition on Autotaxin [3] was 42%.

With `Cc1ccc(S(=O)(=O)Oc2ccc(NC(=O)C3CCCCCC3)cc2)cc1`, the IC50 turned out to be 0.422 µM in test [1] and 0.255 µM in test [2]. The same compound gave an inhibition against Autotaxin [3] of 24%.

As to `CC(C)c1cc(C(C)C)c(S(=O)(=O)Oc2ccc(NC(=O)c3ccc4ccccc4c3)cc2)c(C(C)C)c1`, the values for the IC50 in test [1] and in test [2] were 3.43 µM and 2.89 µM, respectively. The inhibition against Autotaxin [3] was found to be 42%.

For the compound `O=C(Nc1ccc(OS(=O)(=O)c2ccc(C(F)(F)F)cc2)cc1)c1ccc(Cl)cc1`, the half-inhibitory concentration (IC50) in test [1] is 21.6 µM; in test [2], 3.42 µM; against Autotaxin [4] it was 1.07 µM.

Take `CC(C)(C)c1ccc(S(=O)(=O)Oc2ccc(NC(=O)C3CCCCCC3)cc2)cc1`: the half-maximal inhibitory concentration (IC50) in test [1] amounted to 1.49 µM; in test [2] it was 47 µM; against Autotaxin [4], 3.91 µM.

Regarding `O=C(Nc1ccc(OS(=O)(=O)c2ccc(C(F)(F)F)cc2)cc1)C1CCCCCC1`, the IC50 turned out to be 0.431 µM in test [1] and 2.58 µM in test [2]. Moreover, on Autotaxin [3], the inhibition came to 34%.

On to `O=C(Nc1ccc(OS(=O)(=O)c2ccc(F)cc2)cc1)C1CCCCC1`, for which the 50% inhibitory concentration (IC50) came out at 0.564 µM in test [1] and 0.254 µM in test [2]. Besides, the inhibition on Autotaxin [3] came to 37%.

Turning to `O=C(Nc1ccc(OS(=O)(=O)c2ccc(F)cc2)cc1)C1CCCC1`, the results for the IC50 (in test [1]; in test [2]; against Autotaxin [4]) were 5.76 µM, 1.01 µM and 1.47 µM, respectively.

In the case of `CCS(=O)(=O)Oc1ccc(NC(=O)C2CCCCC2)cc1`, the IC50 in test [1] is 1.63 µM; in test [2], 0.369 µM; against Autotaxin [4], 1.82 µM.

In the case of `O=C(Nc1ccc(OS(=O)(=O)c2ccccc2)cc1)c1ccc(Cl)cc1`, the IC50 in test [1] was 9.61 µM; in test [2], 2.77 µM; on Autotaxin [4], greater than 100 µM.

On to `O=C(Nc1ccc(OS(=O)(=O)c2ccccc2)cc1)c1ccc2ccccc2c1`, for which the IC50 in test [1] stood at 9.3 µM; in test [2] it was 20.5 µM; against Autotaxin [4], 28 µM.

`O=C(Nc1ccc(OS(=O)(=O)c2ccc(C(F)(F)F)cc2)cc1)C1CCCCC1`: the IC50 in test [1] worked out at 0.387 µM; in test [2] it was 1.79 µM; against Autotaxin [4] it was 1.6 µM.

`O=C(Nc1ccc(OS(=O)(=O)c2ccc(C(F)(F)F)cc2)cc1)C1CCCC1`: the IC50 in test [1] was 1.13 µM; in test [2], 3.96 µM; against Autotaxin [4] it was 0.659 µM.

For the compound `Cc1ccc(S(=O)(=O)Oc2ccc(NC(=O)c3ccc(Cl)cc3)cc2)cc1`, the half-maximal inhibitory concentration (IC50) in test [1] came to 1.44 µM; in test [2], 1.62 µM; at Autotaxin [4], 7.69 µM.

With `Cc1ccc(S(=O)(=O)Oc2ccc(NC(=O)C3CCCC3)cc2)cc1`, the values for the half-inhibitory concentration (IC50) (in test [1]; in test [2]; against Autotaxin [4]) were 8.14 µM, 0.856 µM and 13.6 µM, respectively.
